Shown are actives, neighbours in structure and some others; about 4.6% of the full set was active somewhere.
Arrestin-AP2 inh = human beta-arrestin and AP2 interaction inhibition | inhibition, % at 10 µM | AID 504490 | actives 0.31% (n = 340,000) | FITC-arrestin peptide / GST-AP2 beads, flow cytometry; AP2 beta2 appendage carries R879A mutation;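 active means inhibition above a set limit, near 3 SD of compounds lacking own fluorescence, cut at about 54% in these data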
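Material – AP2 appendage R879A on GSH beads · Buffer or medium – PBS with 0.05% Tween 20 and 0.1% BSA · Probe or stimulus – fluorescein-tagged arrestin peptide at 50 nM final · Incubation – compound with beads 12 min RT, then probe 1 h RT · Detection – high-throughput flow cytometry of beads, ex 488, em 535 nm · Evaluation – percent response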
NALP1 inh = inhibitors of NALP1 inflammasome in yeast; S. cerevisiae NALP1/ASC/caspase-1 growth, X-gal OD620, 72 h; inhibition, % at 10 µM; actives 0.61% (n = 280,000); AID 2071; in the data active means inhibition mostly above about 24%, no sharp cut-off; inactive means mostly below about 32%
ALR H2O2 inh = human ALR oxidase inhibition via reduced H2O2; P55789; purified ALR, DTT oxidation, H2O2 HRP-luminol luminescence; inhibition, % (test concentration not listed); actives 3.8% (n = 290,000); AID 485317;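 active means mean replicate inhibition above about 79%, with every replicate also reaching it, limit read from the data; inconclusive means only one of the two criteria met; inactive means mean below limit and not every replicate reaching it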
DSG3 Ab inh = human desmoglein-3 autoantibody binding inhibition; P32926; DSG3-coupled beads, scFv-anti-DSG3-GFP binding, flow cytometry; hits give low values; binding (percent of control), % at 10 µM; actives 0.48% (n = 310,000); AID 588358;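 active means binding more than 3 SD below its plate's average and above zero; inconclusive means below that plate limit but binding exactly zero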;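 further: hits lower antibody fragment binding to DSG3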
Target sequence (P32926 whole entry, looked up, the tested form may be a part): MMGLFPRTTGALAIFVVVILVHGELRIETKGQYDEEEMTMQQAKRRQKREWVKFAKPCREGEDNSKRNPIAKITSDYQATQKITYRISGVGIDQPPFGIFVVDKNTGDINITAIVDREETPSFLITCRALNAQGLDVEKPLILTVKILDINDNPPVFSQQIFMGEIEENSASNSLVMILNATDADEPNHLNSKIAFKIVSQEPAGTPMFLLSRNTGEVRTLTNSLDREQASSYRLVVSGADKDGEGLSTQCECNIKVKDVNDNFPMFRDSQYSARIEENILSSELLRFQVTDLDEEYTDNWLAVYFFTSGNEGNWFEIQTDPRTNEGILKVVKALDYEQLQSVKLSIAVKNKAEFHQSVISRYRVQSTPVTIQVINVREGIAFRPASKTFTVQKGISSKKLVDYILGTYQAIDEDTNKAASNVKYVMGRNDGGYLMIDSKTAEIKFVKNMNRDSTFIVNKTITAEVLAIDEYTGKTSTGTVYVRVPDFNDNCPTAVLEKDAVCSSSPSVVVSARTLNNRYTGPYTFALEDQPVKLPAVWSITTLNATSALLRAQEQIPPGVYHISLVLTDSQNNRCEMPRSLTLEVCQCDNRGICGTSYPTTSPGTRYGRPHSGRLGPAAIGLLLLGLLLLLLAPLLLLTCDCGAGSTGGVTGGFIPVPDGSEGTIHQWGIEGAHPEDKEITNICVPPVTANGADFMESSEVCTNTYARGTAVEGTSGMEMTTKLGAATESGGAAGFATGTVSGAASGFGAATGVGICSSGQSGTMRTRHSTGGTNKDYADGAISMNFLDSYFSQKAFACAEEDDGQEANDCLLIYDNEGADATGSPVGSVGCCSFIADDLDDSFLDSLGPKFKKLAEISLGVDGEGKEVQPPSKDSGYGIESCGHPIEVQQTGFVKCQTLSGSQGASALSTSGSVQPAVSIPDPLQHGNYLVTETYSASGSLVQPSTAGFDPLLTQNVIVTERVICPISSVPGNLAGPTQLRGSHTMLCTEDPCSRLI
NALP3 yeast inh = inhibitors of NALP3 inflammasome in yeast. Yeast reconstituted NLRP3/ASC/caspase-1, beta-gal luminescence, 24 h. inhibition, % at 10 µM. actives 0.39% (n = 330,000);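 active means inhibition of 50% or more; inactive means inhibition below 50%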
PolyA inh = blocks polyadenylation in yeast reporter cells; S. cerevisiae SKY197-pL101 polyadenylation reporter, beta-gal luminescence; efflux-impaired pdr1/pdr3 knockout yeast; score 100 = 6 SD above DMSO; activity score, % at 12 µM; actives 0.02% (n = 300,000); AID 1875;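 active means lowest replicate activity score at least 50, where 100 means six control SD above control mean; inconclusive means lowest score under 50 but half or more replicates reach 50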;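 further: yeast exposed to compound for 9 h at 30 °C; higher score means more reporter readthrough which indicates perturbed polyadenylation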
Large screens that a line does not name were inactive.

COC(=O)c1c(N)sc2c1CC(C)(C)OC2	ALR H2O2 inh 98.1
Cc1cc(Br)c2[nH]cc(CCNC(=O)c3ccco3)c2c1	NALP1 inh 41
O=C(COC(=O)c1cccc(Br)c1)NC1CCCCCCC1	none (no result: Arrestin-AP2 inh, NALP1 inh, ALR H2O2 inh, NALP3 yeast inh, PolyA inh)
COc1cc(/C=C2\C(=O)ON=C2c2ccccc2)cc(Cl)c1O	ALR H2O2 inh 98.8
CCOc1c(Cl)cc(CNCC(C)C)cc1OC	none
Cc1ccc(CN2CCSc3ccc(C(=O)NC4CCCC4)cc32)cc1	none
O=c1[nH]c(=O)c2[nH]c(=S)n(-c3ccccc3)c2[nH]1	none (no result: NALP1 inh, ALR H2O2 inh, NALP3 yeast inh, PolyA inh)
COc1ccc(C(=O)OCC(=O)NCC2CCCO2)cc1 (configuration not stated)	none
CCN(CC)S(=O)(=O)c1ccc2[nH]cc(C(=O)NCCCN3CCCCC3)c(=O)c2c1	none
C=CC[C@@H](CC(=O)OC(C)(C)C)C(=O)OC[C@@H]1CCCN1C(=O)[C@@H](CC=C)CC(=O)N(CCO)Cc1ccccc1	none (no result: NALP1 inh, PolyA inh)
CN1CCN(C(=O)c2ccc3c(c2)N(Cc2ccccc2)CCS3)CC1	ALR H2O2 inh 98
COc1ccc(N2CCN(C(CNC(=O)c3ccc4c(c3)OCO4)c3cccnc3)CC2)cc1 (configuration not stated)	ALR H2O2 inh 97
CCC(CC)c1nnc(NC(=O)c2ccc3ccccc3n2)s1	DSG3 Ab inh 13
CN(C)c1c([N+](=O)[O-])cc(N2C(=O)C=CC2=O)cc1[N+](=O)[O-]	none (no result: NALP1 inh, ALR H2O2 inh, NALP3 yeast inh, PolyA inh)
O=C(Nc1ccc(N2CCOCC2)cc1)C1CC(O)CN1S(=O)(=O)c1ccc(Cl)cc1 (configuration not stated)	ALR H2O2 inh 78
Cc1cccc(-n2cc(-c3ccccc3)[nH]c2=S)c1	ALR H2O2 inh 77
Cc1ccc2[nH]cc(CCNC(=O)c3ccc4c(c3)OCO4)c2c1	none
Oc1ccc(/C=N/NC(=S)Nc2cccnc2)cc1O	ALR H2O2 inh 98.9
COC(=O)c1c(NC(=O)CN2CCN(Cc3ccc4c(c3)OCO4)CC2)sc(C)c1C	ALR H2O2 inh 97.3
COc1ccc(C(C)=O)cc1CSCCC(=O)O	ALR H2O2 inh 98
CC(C)C(=O)N1CCN(c2ccccc2NC(=O)c2ccc3c(c2)OCCO3)CC1	none (no result: NALP1 inh, ALR H2O2 inh, NALP3 yeast inh, PolyA inh)
CCOc1ccc(C(=O)N[C@H](C(=O)Nc2ccc(S(=O)(=O)Nc3nccs3)cc2)C(C)C)cc1	none (no result: NALP1 inh, PolyA inh)
O=C(CN1CCN(c2ccc(O)cc2)CC1)Nc1cc(S(=O)(=O)N2CCCC2)ccc1Cl	ALR H2O2 inh 90.3
Cc1ccc(C(=O)N2[C@@H]3CN(C)C(=O)[C@@]2(Cc2ccccc2)[C@H]2C(=O)N(Cc4ccccc4)C(=O)[C@@H]32)cc1	none (no result: NALP1 inh, ALR H2O2 inh, NALP3 yeast inh, PolyA inh)
COc1ccc(/C=N/N=C/c2ccc(OC)c(OC)c2)cc1OC	none (no result: ALR H2O2 inh)
CCc1nc(Nc2ccc(N3CCN(C(C)=O)CC3)cc2)c2oc3ccccc3c2n1	ALR H2O2 inh 96
CC(C)NC(=O)c1ccc(COc2ccc(C(C)(C)C)cc2)o1	none (no result: ALR H2O2 inh)
Cc1ccc(S(=O)(=O)Nc2ccccc2N=Cc2ccc([N+](=O)[O-])cc2[N+](=O)[O-])cc1	none (no result: NALP1 inh, ALR H2O2 inh, NALP3 yeast inh, PolyA inh)
COc1ccc(NC(=O)CSc2ccccn2)cc1	none
C=CCN(CC=C)C(=O)c1cc2ccccc2c(=O)o1	none
COc1cc(OC)cc(C(=O)Nc2cc(-c3cn4cccnc4n3)ccc2C)c1	DSG3 Ab inh -11 (no result: ALR H2O2 inh)
O=C(CN1C(=O)CCC1=O)Nc1nc(-c2ccccn2)cs1	none
O=C(CSc1ccc([N+](=O)[O-])cn1)Nc1cc(C(F)(F)F)ccc1N1CCOCC1	none (no result: DSG3 Ab inh)
CC[n+]1c(-c2ccccc2)csc1Nc1c(C)n(C)n(-c2ccccc2)c1=O	ALR H2O2 inh 99
O=C(O)c1cc(O)ccc1NC(=O)c1cccc2ccccc12	ALR H2O2 inh 96
Cc1[nH]nc2c1C(=O)CCC2	ALR H2O2 inh 100
CC1CC(Nc2ccccc2)c2ccccc2N1C(=O)c1cccnc1 (configuration not stated)	ALR H2O2 inh 100
O=C(NCCCn1ccnc1)C(=O)NCC(c1cccnc1)N1CCN(c2ccccc2)CC1 (configuration not stated)	ALR H2O2 inh 98.9
Cc1ccc(NC(=S)NNC(=O)c2c([N+](=O)[O-])c(C)nn2C)cc1	none
O=C(NCC(c1cccnc1)N1CCN(c2ccc(F)cc2)CC1)c1ccco1 (configuration not stated)	ALR H2O2 inh 92
COc1ccccc1CNC(=O)CS(=O)Cc1nc(-c2ccccc2C)oc1C (configuration not stated)	ALR H2O2 inh 99
Cc1cccn2cc(-c3c[nH]c4ccccc34)nc12	ALR H2O2 inh 98
O=C(CCNS(=O)(=O)c1cccc2nsnc12)Nc1ccc2c(c1)OCCO2	none
CCc1ccc2c(CC(=O)NNC(=O)c3ccncc3)coc2c1	none (no result: NALP1 inh, DSG3 Ab inh, PolyA inh)
CCn1cc(C(=O)N[C@@H](CCSC)C(=O)NCCCOC)c(=O)c2cc3c(cc21)OCO3	none (no result: ALR H2O2 inh)
CC(=O)N1C(=O)/C(=C2\SC(=S)N(c3c(C)n(C)n(-c4ccccc4)c3=O)C2=O)c2ccccc21	DSG3 Ab inh 66.8 (no result: NALP3 yeast inh)
C[C@@H]1CN([C@@H](C)CO)C(=O)c2cccc(NC(=O)c3nc4ccccc4s3)c2O[C@@H]1CN(C)CC1CC1	none (no result: NALP1 inh, ALR H2O2 inh, PolyA inh)
COc1ccc(S(=O)(=O)Nc2ccc(N3CCOCC3)cc2)cc1	none
O=C1c2c(O)ccc(O)c2C(=O)c2c(NCCNCCO)ccc(NCCNCCO)c21	ALR H2O2 inh 99.8 (no result: NALP1 inh, PolyA inh)
CC[n+]1c(-c2ccc(C)cc2)csc1Nc1c(C)n(C)n(-c2ccccc2)c1=O	none (no result: ALR H2O2 inh)
COC(C/C=C\C(=O)[C@H](C)OCc1ccccc1)OC	ALR H2O2 inh 83 (no result: NALP1 inh)
CCCCOC(=O)Nc1ccc(C(N)=O)cc1	none
CCOc1ccccc1-n1nnnc1SCC(=O)N(C)C1CCS(=O)(=O)C1 (configuration not stated)	none (no result: Arrestin-AP2 inh, NALP1 inh, ALR H2O2 inh, NALP3 yeast inh, PolyA inh)
CC1C(=O)N(Cc2cn(Cc3ccco3)nn2)CCS(=O)(=O)N1Cc1ccc(-c2ccc(Cl)cc2)cc1 (configuration not stated)	none (no result: Arrestin-AP2 inh, NALP1 inh, ALR H2O2 inh, NALP3 yeast inh, PolyA inh)
CCOc1ccccc1N1CC(C(=O)N(Cc2nnc(-c3ccccc3Cl)o2)C2CC2)CC1=O (configuration not stated)	none (no result: NALP1 inh)
